# NadD inh: blocks S. aureus nicotinate mononucleotide adenylyltransferase; purified NadD enzyme, colorimetric absorbance read-out; inhibition, % at 20 µM; hit rate 0.78% among 360,000; AID 602399; in the data active = inhibition above about 26%
# HNF4A DNA FP: change in binding of human HNF4 alpha to DNA; P41235; HNF4a-FITC DNA binding, fluorescence polarization, 1 h; activity change, % at 10 µM; hit rate 0.3% among 360,000; AID 1224865; in the data active = activity change above about 30%, passing the limit was not always enough
# CSN inh: blocks human CSN-mediated cullin deneddylation; Purified CSN, SCF-Nedd8-OG deneddylation, fluorescence polarization; inhibition, % at 12.5 µM; hit rate 0.38% among 360,000; AID 651999;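 active = pattern-corrected inhibition above about 35%, with an unprinted fluorescence ratio check between 0.5 and 1.5, limit read from the data, passing the limit was not always enough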
# Target sequence (Q92905 whole entry, looked up, one chain of several): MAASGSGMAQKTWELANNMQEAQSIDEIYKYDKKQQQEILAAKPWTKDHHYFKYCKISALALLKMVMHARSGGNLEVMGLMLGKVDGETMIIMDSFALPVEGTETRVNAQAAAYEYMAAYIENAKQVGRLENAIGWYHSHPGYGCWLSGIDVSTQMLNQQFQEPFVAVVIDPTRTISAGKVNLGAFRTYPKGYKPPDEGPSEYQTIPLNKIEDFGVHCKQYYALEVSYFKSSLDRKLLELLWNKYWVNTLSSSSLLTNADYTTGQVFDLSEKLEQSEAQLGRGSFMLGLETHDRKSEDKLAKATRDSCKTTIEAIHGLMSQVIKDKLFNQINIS
#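 Test system: purified human Csn5 enzyme expressed in HEK293T cells. Amount: 0.24 nM enzyme. Reagent: SCFSkp2-Nedd8OG substrate at 10 nM final. Schedule: 90 min incubation of compound, enzyme and substrate at room temperature. Detection: fluorescence polarization. Read-out: % inhibition of substrate cleavage by Csn5.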
# TPT1 inh: inhibitors of Candida albicans tRNA 2'-phosphotransferase TPT1 | recombinant caTPT1, FP RNA substrate dephosphorylation | inhibition, % at 5 µM | hit rate 0.81% among 300,000 | AID 1962;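 active = inhibition above the mean of all tested compounds plus 3 SD, set per screening campaign, cut at about 24% in these data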
# PP1 inh: counter-screen for PP5 inhibitors: inhibitors of human PP1-alpha | P62136 | purified PP1alpha, OMFP fluorescence | inhibition, % at 6.7 µM | hit rate 0.9% among 320,000 | AID 2235;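 active = inhibition above the mean inhibition of all tested compounds plus 3 SD, computed separately for each screening campaign, cut at about 15% in these data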
# Rpn11 inh: Rpn11 (human) deubiquitinase inhibition. inhibition, % at 20 µM. human 26S proteasome, Ub4-pepOG fluorescence polarization; 20S core pre-blocked with epoxomicin. hit rate 0.59% among 360,000. AID 588493;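 active = inhibition at 20 µM, scaled to each plate's controls, above about 33%, limit read from the data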
# Target sequence (O00487 whole entry, looked up): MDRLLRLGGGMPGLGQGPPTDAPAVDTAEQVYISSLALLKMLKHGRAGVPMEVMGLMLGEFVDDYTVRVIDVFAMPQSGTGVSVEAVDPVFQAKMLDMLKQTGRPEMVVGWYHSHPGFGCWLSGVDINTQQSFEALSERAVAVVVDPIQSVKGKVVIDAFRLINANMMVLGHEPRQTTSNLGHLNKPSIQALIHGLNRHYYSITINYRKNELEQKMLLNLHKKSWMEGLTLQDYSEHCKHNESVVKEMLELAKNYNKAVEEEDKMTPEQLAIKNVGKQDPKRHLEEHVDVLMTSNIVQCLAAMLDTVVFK
# NadD conf: NadD (S. aureus) inhibition, single concentration confirmation | inhibition, % at 20 µM | hit rate 13% among 2,000 | AID 624309 | purified S. aureus NadD, colorimetric enzyme assay | shares compounds with NadD inh; in the data active = inhibition mostly above about 42%, no sharp cut-off; inactive = mostly below about 42%
# A number is an active result; – = inactive; · = not tested or not shown. Most compounds without a hit are left out; they make up all but 2.7% or so of the library.
SMILES,NadD inh,HNF4A DNA FP,CSN inh,TPT1 inh,PP1 inh,Rpn11 inh,NadD conf
Cc1ccc(NC(=O)c2cc3c(s2)CCCC3)cc1S(=O)(=O)Nc1ccccc1Cl,30,–,–,–,–,–,–
Cc1c(C(=O)NCc2ccc(F)cc2)sc(=O)n1Cc1ccccc1F,–,–,–,·,·,–,·
O=C(CCN1CCCC1)c1cccs1,–,–,–,–,–,–,·
COc1ccc(-c2csc(Nc3ccc(S(N)(=O)=O)cc3)n2)cc1,45,–,–,–,–,–,–
COc1ccccc1NC(=O)C(=O)NNC(=O)COc1ccc2ccccc2c1,33.6,–,–,–,–,–,–
Cn1cnnc1SCc1ccc(-c2ccc(Br)cc2)o1,41,–,–,–,–,–,–
COc1ccc(C2C(C#N)=C(N)N(c3ccccc3)C3=C2C(=O)CCC3)cc1Cn1cc([N+](=O)[O-])cn1 (centres undefined),–,–,–,–,–,–,·
C=CCn1c(=NC(=O)c2ccc(S(=O)(=O)N3CCc4ccccc4C3)cc2)sc2cc(S(N)(=O)=O)ccc21,32.2,–,–,–,–,–,–
Cc1cccc(NC(=O)c2nc[nH]c2C(=O)NCCCCNC(=O)c2[nH]cnc2C(=O)Nc2cccc(C)c2)c1,37,–,–,·,·,–,–
Cc1ccc2nc3c(cc(S(=O)(=O)c4ccccc4)c(=N)n3Cc3ccco3)c(=O)n2c1,31,–,–,–,–,–,–
Cc1ccc(-n2nc3c(N4CCC(C(=O)N5CCCCCC5)CC4)nnc(C)c3c2C)cc1,–,–,–,–,–,–,·
O=C1NC[C@H](Cc2ccc(O)cc2)N(C[C@@H]2CCCN2C[C@H](Cc2ccccc2)N2C[C@H](Cc3ccc(O)cc3)N(CC3CCCCCC3)C(=O)C2=O)C1=O,39,–,–,·,·,·,–
COc1ccc(-n2c(N)c(C(=O)NCC3CCCO3)c3nc4ccccc4nc32)c(OC)c1 (centres undefined),–,–,–,–,–,–,·
CCC(C)Sc1ccc([C@H]2N[C@@](Cc3ccccc3)(C(=O)OC)[C@H]3C(=O)N(CC)C(=O)[C@@H]23)cc1OC (some centres undefined),–,–,–,–,–,–,·
O=[N+]([O-])c1ccc(Nc2nc(N/N=C/c3cccc(F)c3)nc(N3CCCC3)n2)cc1,38,–,–,–,–,–,–
CCN(c1ccccc1)S(=O)(=O)c1ccc(C(=O)Nc2nnc(COC)o2)cc1,–,–,–,–,–,–,·
COc1cc2nc(N(CCCN(C)C)C(=O)c3ccc(S(=O)(=O)N4CCc5ccccc54)cc3)sc2cc1OC,34,–,–,–,–,–,–
C=CCn1c(C)cc(C)c(C#N)c1=O,–,–,–,–,–,–,·
COc1ccccc1Cc1c(-c2ccccc2)nc2ccc(Cl)cn12,–,–,–,·,·,–,·
CC(C)N1C(=O)S/C(=C/c2ccc3c(c2)n(C)c(=O)n3C)C1=O,–,–,–,–,–,–,·
O=[N+]([O-])c1cccc(-c2c(-c3ccccc3)ncc3ccc(F)cc23)c1,–,–,–,·,–,–,·
Cc1ccc(NC(=O)CN2C(=O)NC3(CCCc4ccccc43)C2=O)c(C)c1 (centres undefined),–,–,–,·,·,–,·
Cc1[nH]c2ccc(C(=O)NCCCN3CCCCCC3)cc2c1C,29,–,–,–,–,–,–
O=C(N/N=C/c1ccc(-c2cccc([N+](=O)[O-])c2)o1)[C@H]1C[C@@H]1c1ccccc1,–,–,–,–,–,–,·
CCOC(=O)c1cccc(-n2cccc2/C=C2\NC(=O)N(CC(=O)O)C2=O)c1,–,–,–,·,·,–,·
SMILES,NadD inh,HNF4A DNA FP,CSN inh,TPT1 inh,PP1 inh,Rpn11 inh,NadD conf
CC1CCCC(NC(=O)C2CC(=O)N(Cc3ccccc3)C2)C1C (centres undefined),–,–,–,–,–,–,·
O=C(CCCN1C(=O)/C(=C\c2ccco2)SC1=S)Nc1ccc2ccccc2c1,–,–,–,–,–,–,·
S=c1[nH]nc(-c2ccccn2)n1/N=C/c1c(Cl)cccc1Cl,–,–,–,–,–,–,·
Cc1cccc([N+](=O)[O-])c1NC(=O)COC(=O)c1nc2nccc(C)n2n1,–,–,–,·,–,–,·
CN1CCc2c(sc(N)c2C(=O)O)C1,–,–,–,–,–,–,·
C/C=C\C=C\C(=O)Nc1cccc(C2=NOC3(C2)C[C@@H](C(N)=O)N(C(=O)C(c2ccccc2)c2ccccc2)C3)c1 (some centres undefined),39.2,–,–,–,–,–,54.8
N#Cc1c(NC(=O)CN2C(=O)c3ccccc3C2=O)oc(-c2ccccc2)c1-c1ccccc1,33,–,–,–,–,–,–
COc1ccc(Cl)cc1NC(=O)CN(C)C(=O)Cn1c(=O)oc2ccccc21,–,–,–,–,–,–,·
O=C(CCc1ccccc1)NC(c1cccs1)c1cc(Cl)c2cccnc2c1O (centres undefined),–,–,–,·,·,–,·
Cc1ccc(S(=O)(=O)N(C)c2ccc(OC(=O)c3cc(=O)[nH]c4ccccc34)cc2)cc1,–,–,–,·,·,–,·
Cc1nnc(N/N=C/c2ccc(-c3ccccc3F)o2)n1N,–,–,–,–,–,–,·
O=C(COc1ccc(-c2ccccc2)cc1)N/N=C/c1cc(O)ccc1Br,30.5,–,–,–,–,–,–
CC1(C(=O)Nc2ccc3c(c2)OCO3)CCN1C(=O)c1ccco1 (centres undefined),–,–,–,·,·,–,·
COc1ccc(C(=O)OCC(=O)N2CCN(C(=O)c3ccco3)CC2)cc1OC,–,–,–,·,·,–,·
CC(C)CC(C(=O)Nc1oc(-c2ccccc2)c(-c2ccccc2)c1C#N)N1C(=O)c2ccccc2C1=O (centres undefined),36,–,–,–,–,–,–
O=[N+]([O-])c1cc2c(cc1/C=N/Nc1nc(Nc3ccccc3)nc(N3CCCCC3)n1)OCO2,39,–,–,–,–,–,–
COc1ccc(COc2cc(-c3cccc(OC)c3)nc3ccc(NC(=O)c4ccc(C)cc4)cc23)cc1,40,–,–,–,–,–,–
CCCNC(=O)c1ccc(N2CCC3(CC2)CC(c2cccc(Br)c2)=NO3)c(NC(=O)c2ccc(Cl)c([N+](=O)[O-])c2)c1,30.5,–,–,–,–,–,–
O=C(Nc1cc(S(=O)(=O)Nc2ccc(Cl)cc2)ccc1O)c1ccc(S(=O)(=O)N2CCCCCC2)cc1,44.1,–,–,–,–,–,–
CCOc1ccc(S(=O)(=O)Nc2ccc(C(=O)N/N=C/c3c(C)nn(-c4ccccc4)c3N3CCCC3)cc2)cc1,33,–,–,–,–,–,–

# Source: PubChem BioAssay (several laboratories)
